Broadly, the IC50 is the concentration needed to halve the response being measured. As usually defined, the Cmax is the peak of the concentration-time curve.

From ChEMBL document CHEMBL4834420, “Projected Dose Optimization of Amino- and Hydroxypyrrolidine Purine PI3Kδ Immunomodulators” (J Med Chem, 2021) come the findings set out here.

Series [1] can be described thus: Unbound volume of distribution in Beagle dog. It counts as ADME, Canis lupus familiaris. The settings on record: in vivo.
Series [2] has as its target T1, Cytochrome P450 1A2 (Homo sapiens, UniProt P05177).
T1 sequence (P05177 whole entry): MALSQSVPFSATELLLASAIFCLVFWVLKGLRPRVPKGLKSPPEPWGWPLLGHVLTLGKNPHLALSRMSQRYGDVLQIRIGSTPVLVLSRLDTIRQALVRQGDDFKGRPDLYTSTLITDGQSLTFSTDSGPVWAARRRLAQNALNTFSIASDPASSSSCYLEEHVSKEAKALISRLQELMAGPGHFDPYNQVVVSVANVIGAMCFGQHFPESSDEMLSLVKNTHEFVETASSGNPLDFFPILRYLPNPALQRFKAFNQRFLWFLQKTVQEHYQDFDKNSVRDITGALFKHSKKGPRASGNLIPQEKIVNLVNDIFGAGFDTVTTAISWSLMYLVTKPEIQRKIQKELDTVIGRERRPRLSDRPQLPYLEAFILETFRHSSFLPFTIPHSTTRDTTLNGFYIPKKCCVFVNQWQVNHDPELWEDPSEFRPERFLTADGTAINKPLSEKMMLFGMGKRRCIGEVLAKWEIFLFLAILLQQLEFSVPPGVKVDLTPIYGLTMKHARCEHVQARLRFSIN
The experiment in a line: Inhibition of CYP1A2 (unknown origin). It counts as ADME.

Series [3] concerns the target Cytochrome P450 2D6 (Homo sapiens, UniProt P10635). Briefly: Inhibition of CYP2D6 (unknown origin). It counts as ADME.
Series [4] concerns the target T2, Phosphatidylinositol 4,5-bisphosphate 3-kinase catalytic subunit delta isoform (Homo sapiens, UniProt O00329).
T2 sequence (O00329 whole entry): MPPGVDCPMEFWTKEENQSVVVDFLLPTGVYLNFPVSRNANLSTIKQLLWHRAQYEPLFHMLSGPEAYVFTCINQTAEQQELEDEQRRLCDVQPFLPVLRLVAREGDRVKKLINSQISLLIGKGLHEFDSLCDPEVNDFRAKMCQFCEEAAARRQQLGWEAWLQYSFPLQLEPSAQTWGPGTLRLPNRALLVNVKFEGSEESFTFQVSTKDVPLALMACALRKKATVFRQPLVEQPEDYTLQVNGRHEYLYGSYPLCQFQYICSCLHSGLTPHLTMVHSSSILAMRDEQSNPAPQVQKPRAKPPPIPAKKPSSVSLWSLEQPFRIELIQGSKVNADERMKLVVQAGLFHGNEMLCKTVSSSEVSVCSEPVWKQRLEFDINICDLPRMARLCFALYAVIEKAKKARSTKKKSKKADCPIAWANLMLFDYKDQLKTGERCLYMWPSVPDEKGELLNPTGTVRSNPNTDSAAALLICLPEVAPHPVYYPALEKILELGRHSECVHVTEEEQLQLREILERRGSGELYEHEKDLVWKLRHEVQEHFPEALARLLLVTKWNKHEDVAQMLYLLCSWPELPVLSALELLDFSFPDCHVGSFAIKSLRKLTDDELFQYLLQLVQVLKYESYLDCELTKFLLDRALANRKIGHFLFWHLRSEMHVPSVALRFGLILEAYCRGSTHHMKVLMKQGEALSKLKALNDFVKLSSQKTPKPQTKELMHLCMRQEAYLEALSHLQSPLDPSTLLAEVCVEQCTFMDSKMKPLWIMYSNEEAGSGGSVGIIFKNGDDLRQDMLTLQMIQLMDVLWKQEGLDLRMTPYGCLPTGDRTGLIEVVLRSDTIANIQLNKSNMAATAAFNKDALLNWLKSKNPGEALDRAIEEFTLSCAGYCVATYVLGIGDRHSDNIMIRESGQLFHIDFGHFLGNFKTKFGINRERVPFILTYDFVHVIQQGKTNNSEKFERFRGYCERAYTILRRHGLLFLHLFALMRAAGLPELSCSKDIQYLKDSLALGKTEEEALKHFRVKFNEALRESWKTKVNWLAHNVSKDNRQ
Briefly: Inhibition of PI3Kdelta in human whole blood assessed as reduction in anti-CD79b antibody-induced CD69 expression preincubated for 60 mins followed by anti-CD79b antibody stimulation and measured after 3 hrs by FACS analysis. It is filed as tissue-based.

Series [5] in a line: Protein binding in Wistar Han rat plasma. It counts as ADME, cell-free. The settings on record: read-out: PPB (converted).
Series [6] deals with T3, Phosphatidylinositol 4,5-bisphosphate 3-kinase catalytic subunit delta isoform (Mus musculus) (UniProt O35904).
T3 sequence (whole entry): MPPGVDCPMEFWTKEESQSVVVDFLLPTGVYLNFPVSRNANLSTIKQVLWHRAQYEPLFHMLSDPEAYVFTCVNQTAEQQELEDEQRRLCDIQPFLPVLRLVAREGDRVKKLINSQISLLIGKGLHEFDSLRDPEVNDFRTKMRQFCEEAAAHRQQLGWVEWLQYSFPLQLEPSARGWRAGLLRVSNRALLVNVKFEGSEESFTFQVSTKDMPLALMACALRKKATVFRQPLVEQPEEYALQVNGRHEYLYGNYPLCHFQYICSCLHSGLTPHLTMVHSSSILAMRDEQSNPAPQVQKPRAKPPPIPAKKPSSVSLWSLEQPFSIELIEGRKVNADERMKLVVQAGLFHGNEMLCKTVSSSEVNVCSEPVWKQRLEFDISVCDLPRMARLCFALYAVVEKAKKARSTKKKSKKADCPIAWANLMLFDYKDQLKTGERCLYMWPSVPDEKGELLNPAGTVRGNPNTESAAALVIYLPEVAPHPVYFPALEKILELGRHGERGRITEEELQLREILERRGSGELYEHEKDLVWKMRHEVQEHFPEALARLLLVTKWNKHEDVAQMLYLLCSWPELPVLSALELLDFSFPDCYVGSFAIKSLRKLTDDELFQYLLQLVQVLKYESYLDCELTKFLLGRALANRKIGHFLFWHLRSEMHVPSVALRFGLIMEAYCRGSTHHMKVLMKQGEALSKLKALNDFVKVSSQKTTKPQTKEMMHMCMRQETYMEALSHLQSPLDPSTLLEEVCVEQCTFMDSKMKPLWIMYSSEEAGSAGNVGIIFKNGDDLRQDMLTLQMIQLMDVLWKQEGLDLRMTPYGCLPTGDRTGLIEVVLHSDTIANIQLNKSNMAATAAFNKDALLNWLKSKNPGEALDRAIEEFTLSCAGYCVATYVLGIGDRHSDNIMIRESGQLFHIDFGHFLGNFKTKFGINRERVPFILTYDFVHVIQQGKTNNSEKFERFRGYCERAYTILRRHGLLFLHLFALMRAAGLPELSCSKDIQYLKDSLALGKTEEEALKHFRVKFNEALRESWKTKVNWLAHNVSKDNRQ
Briefly: Inhibition of PI3Kdelta in Foxp3-GFP C57BL/6 mouse assessed as reduction in Treg population at 30 to 100 mg/kg administered upto 7 days. Details: scale not given: the % may be the effect or the level left. Conditions: dose 30-100 mg/kg, time day <=7. It counts as organism-based. In outline:
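C57BL/6 Foxp3-GFP reporter mice were dosed at 30 and 100 mg/kg/day for up to 7 days. Treg population was monitored by bioluminescence imaging 10 min after ip injection of 3 mg luciferin. Radiance was quantified as photons/s/cm²/steradian. Diphtheria toxin served as a positive control.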

The nature of series [7]: Unbound volume of distribution in Wistar Han rat. It is filed as ADME. The settings on record: in vivo.
Series [8] can be described thus: Cmax in C57BL/6 mouse at 100 mg/kg. It is filed as ADME, organism-based. Details: dose 100 mg/kg. Conditions: in vivo.

Chain of Cytochrome P450 2D6 (P10635 whole entry, canonical isoform): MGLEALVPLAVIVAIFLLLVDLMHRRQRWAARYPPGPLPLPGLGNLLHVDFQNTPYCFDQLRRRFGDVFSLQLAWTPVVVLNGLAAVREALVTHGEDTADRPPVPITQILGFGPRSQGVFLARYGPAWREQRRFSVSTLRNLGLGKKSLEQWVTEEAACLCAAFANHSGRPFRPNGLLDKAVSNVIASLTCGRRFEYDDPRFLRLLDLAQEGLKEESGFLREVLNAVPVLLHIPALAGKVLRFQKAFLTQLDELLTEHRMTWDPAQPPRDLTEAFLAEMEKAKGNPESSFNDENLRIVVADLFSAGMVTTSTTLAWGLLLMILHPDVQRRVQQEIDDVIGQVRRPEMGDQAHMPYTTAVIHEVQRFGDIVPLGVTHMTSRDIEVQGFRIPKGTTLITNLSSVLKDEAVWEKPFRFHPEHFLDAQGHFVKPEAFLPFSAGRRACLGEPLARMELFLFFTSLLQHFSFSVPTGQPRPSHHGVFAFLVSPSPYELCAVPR

In the case of `CCn1c(-c2cnc(C)nc2)nc2c(N[C@H]3CCN(C(=O)C4CC4)C3)ncnc21`, the results for the Vdu in series [1] and in series [7] were 1.8 L/kg and 6.3 L/kg, respectively. Further, the IC50 is > 50 µM in series [2], > 50 µM in series [3] and 65 nM in series [4]. Further, the fraction unbound in series [5] was 0.18. In addition, in series [6], the Activity is 70%. The Cmax in series [8] came out at 33 µM.
